{"source": "ChEMBL document CHEMBL4396973", "about": "“Design and development of a series of borocycles as selective, covalent kallikrein 5 inhibitors” (Bioorg Med Chem Lett, 2019)", "key": {"[1]": {"target": "T1, Kallikrein-5 (Homo sapiens, UniProt Q9Y337)", "T1 sequence (Q9Y337 whole entry)": "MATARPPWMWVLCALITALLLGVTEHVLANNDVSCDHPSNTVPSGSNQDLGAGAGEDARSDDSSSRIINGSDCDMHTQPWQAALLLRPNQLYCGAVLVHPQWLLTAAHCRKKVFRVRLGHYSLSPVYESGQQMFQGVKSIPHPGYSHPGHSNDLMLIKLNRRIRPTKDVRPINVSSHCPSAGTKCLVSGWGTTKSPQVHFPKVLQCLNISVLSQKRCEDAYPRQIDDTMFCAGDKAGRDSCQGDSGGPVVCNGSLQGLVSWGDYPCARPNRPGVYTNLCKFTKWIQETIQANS", "assay": "Inhibition of human recombinant 6His-Q-FLAG-tagged KLK5 expressed in baculovirus infected Sf9 insect cells using (Tos-Gly-Pro-Arg)2[R110].2TFA as substrate measured at 30 secs interval for 5 mins by FLINT assay", "how_it_was_run": "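Standard KLK5 assay format. Its theoretical tight-binding limit corresponds to pIC50 8.4.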"}, "[2]": {"assay": "Half life of the compound in Britton-Robinson buffer at pH 4 to 10 at 0.05 mg/ml", "format": "physicochemical"}, "[3]": {"assay": "Genotoxicity in Salmonella typhimurium TA100 in presence of rat S9 fraction by mini-Ames test", "format": "toxicity, subcellular", "conditions": "salmonella enterica subsp. enterica serovar typhimurium"}, "[4]": {"target": "Prothrombin (Homo sapiens, UniProt P00734)", "assay": "Inhibition of human recombinant C-terminal 10-His-tagged thrombin (M1 to E622 residues) expressed in mouse NS0 cells using BOC-VPR-AMC as substrate incubated for 40 mins by FLINT assay"}, "[5]": {"assay": "Light absorbance of the compound in methanol under UV light irradiation at 290 nm", "how_it_was_run": "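Compound dissolved in methanol. UV absorbance was examined across the range above 290 nm as a screen for light-mediated skin toxicity risk.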"}, "[6]": {"target": "Coagulation factor X (Homo sapiens, UniProt P00742)", "assay": "Inhibition of recombinant human C-terminal 10-His-tagged factor Xa (L24 to K488 residues) expressed in baculovirus infected Sf21 insect cells using Mca-RPKPVE-Nval-WRK(Dnp)-NH2 as substrate incubated for 40 mins by FLINT assay"}, "[7]": {"target": "Kallikrein-5 (Homo sapiens) (UniProt Q9Y337)", "assay": "Covalent reversible inhibition of human recombinant 6His-Q-FLAG-tagged KLK5 expressed in baculovirus infected Sf9 insect cells assessed as dissociation half life", "how_it_was_run": "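Jump-dilution experiment used to follow dissociation from KLK5. The apparent off-rate constant (K-off, per min) and dissociation half-life (T1/2) were derived from it.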"}, "[8]": {"assay": "Solubility of the compound in Britton-Robinson buffer at pH 4 measured after 24 hrs", "format": "physicochemical", "how_it_was_run": "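Solubility was measured in Britton-Robinson buffers spanning pH 2 to pH 8. Readings were taken after 12 h and 24 h and reported in mg/mL.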"}, "[9]": {"assay": "Genotoxicity in Salmonella typhimurium TA1537 in presence of rat S9 fraction by mini-Ames test", "format": "toxicity, subcellular", "conditions": "salmonella enterica subsp. enterica serovar typhimurium"}, "[10]": {"target": "T2, Kallikrein-8 (Homo sapiens, UniProt O60259)", "T2 sequence (O60259 whole entry)": "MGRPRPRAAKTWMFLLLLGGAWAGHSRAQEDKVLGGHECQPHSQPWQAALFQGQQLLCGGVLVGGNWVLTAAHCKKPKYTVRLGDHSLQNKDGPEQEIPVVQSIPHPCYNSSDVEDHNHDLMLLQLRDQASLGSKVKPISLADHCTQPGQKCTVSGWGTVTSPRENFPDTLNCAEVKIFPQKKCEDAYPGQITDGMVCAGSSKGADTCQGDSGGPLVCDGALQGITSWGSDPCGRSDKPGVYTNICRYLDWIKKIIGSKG", "assay": "Inhibition of recombinant human C-terminal 10-His-tagged KLK8 (Gln29 to Gly260 residues) expressed in mouse NS0 cells using BOC-VPR-AMC as substrate incubated for 40 mins by FLINT assay"}}, "note": "Calls of active or inactive are those of the source. No cut-off for these calls is given here.", "data": [{"smiles": "Cl.N=C(N)c1ccc([C@H]2Cc3ccc(C(F)(F)F)cc3B(O)O2)cc1OCc1cccnc1", "values": [{"measurement": "IC50", "setting": "[1]", "value": 5.01, "unit": "nM"}, {"measurement": "half-life at 0.05 mg/ml", "setting": "[2]", "value": "> 1000", "unit": "h"}, {"measurement": "Activity", "setting": "[3]", "value": "Non-Toxic"}, {"measurement": "IC50", "setting": "[4]", "value": 1260, "unit": "nM"}, {"measurement": "Activity", "setting": "[5]", "value": "inactive"}, {"measurement": "IC50", "setting": "[6]", "value": 398, "unit": "nM"}, {"measurement": "T1/2", "setting": "[7]", "value": 1.17, "unit": "h"}, {"measurement": "solubility at 24 h", "setting": "[8]", "value": "> 9000", "unit": "µg/mL"}, {"measurement": "Activity", "setting": "[9]", "value": "Non-Toxic"}, {"measurement": "IC50", "setting": "[10]", "value": 6.31, "unit": "nM"}]}]}
